Results: ChEMBL document CHEMBL4257531, “The role of aryl-topology in balancing between selective and dual 5-HT7R/5-HT1A actions of 3,5-substituted hydantoins” (Medchemcomm, 2018)

Key:
D(2) dopamine receptor = D(2) dopamine receptor (Homo sapiens, UniProt P14416); assay: Displacement of [3H]-raclopride from human D2L receptor expressed in HEK293 cell membranes after 1 hr by microbeta counting method
[1] = target: 5-hydroxytryptamine receptor 7 (Homo sapiens, UniProt P34969); assay: Displacement of [3H]-5-carboxamidotryptamine from human 5-HT7B receptor expressed in HEK293 cell membranes after 1 hr by microbeta counting method
[2] = target: T1, 5-hydroxytryptamine receptor 1A (Homo sapiens, UniProt P08908); assay: Displacement of [3H]-8-OH-DPAT from human 5-HT1A receptor expressed in HEK293 cell membranes after 1 hr by microbeta counting method
T1 sequence (P08908 whole entry): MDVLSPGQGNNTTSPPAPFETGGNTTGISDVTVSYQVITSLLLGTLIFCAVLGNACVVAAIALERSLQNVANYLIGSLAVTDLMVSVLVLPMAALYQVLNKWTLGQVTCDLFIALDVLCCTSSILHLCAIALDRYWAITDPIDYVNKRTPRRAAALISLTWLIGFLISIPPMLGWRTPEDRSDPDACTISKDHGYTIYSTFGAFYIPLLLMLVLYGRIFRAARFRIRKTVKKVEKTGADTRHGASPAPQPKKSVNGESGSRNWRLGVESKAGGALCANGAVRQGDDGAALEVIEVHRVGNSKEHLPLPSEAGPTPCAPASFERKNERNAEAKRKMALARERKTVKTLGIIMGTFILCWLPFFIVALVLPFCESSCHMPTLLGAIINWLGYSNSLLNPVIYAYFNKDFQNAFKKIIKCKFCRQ

HepG2 [3] = assay: Cytotoxicity against human HepG2 cells assessed as reduction in cell viability at 10 uM after 72 hrs by MTS assay; assay type: cell-based; conditions: hepg2, 72 h
Method in brief: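 Cells exposed to test compound across 0.1–100 μM (four concentrations) for 72 h. Viability read by MTS assay, absorbance at 490 nm. Positive controls: doxorubicin 1 μM for both lines, plus CCCP 10 μM for HepG2 only. Significance versus negative control assessed by one-way ANOVA with Bonferroni's test.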

HEK293 [4] = assay: Cytotoxicity against HEK293 cells assessed as reduction in cell viability after 72 hrs by MTS assay; conditions: human, hek293, 72 h
HepG2 [5] = assay: Cytotoxicity against human HepG2 cells assessed as reduction in cell viability at 0.1 to 10 uM after 72 hrs by MTS assay; assay type: cell-based; conditions: hepg2, 72 h
Method in brief: (§1)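 Viability by MTS, absorbance at 490 nm, after 72 h exposure at 0.1–100 μM; doxorubicin 1 μM as positive control. HepG2 only: CCCP 10 μM as additional control. Significance versus negative control by one-way ANOVA with Bonferroni test.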

[6] = Half life in CD-1 mouse liver microsomes by UPLC-MS analysis; assay type: ADME, microsome; conditions: for t1/2: mouse, microsomes
Method in brief: (§2)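 Mouse liver microsomes with NADPH regeneration system; incubation followed by UPLC-MS with ion fragmentation. Percent substrate remaining read after 120 min; t1/2 and hepatic intrinsic clearance calculated.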

[7] = Metabolic stability in CD-1 mouse liver microsomes assessed as parent compound remaining after 120 mins by UPLC-MS analysis; assay type: ADME, microsome; conditions: 2 h; method in brief: as §2
[8] = Drug metabolism in CD-1 mouse liver microsomes after 120 mins by UPLC-MS analysis; assay type: ADME, microsome; conditions: for metabolised at 2 h: CD-1, mouse, liver microsomes, read-out: Drug metabolism; method in brief: as §2
HepG2 [9] = assay: Cytotoxicity against human HepG2 cells assessed as reduction in cell viability at 100 uM after 72 hrs by MTS assay; assay type: cell-based; conditions: hepg2, 72 h; method in brief: as §1
HEK293 [10] = assay: Cytotoxicity against HEK293 cells assessed as reduction in cell viability at 0.1 to 10 uM after 72 hrs by MTS assay; assay type: cell-based; conditions: human, hek293, 72 h; method in brief: as §1
HEK293 [11] = assay: Cytotoxicity against HEK293 cells assessed as reduction in cell viability at 100 uM after 72 hrs by MTS assay; assay type: cell-based; conditions: human, hek293, 72 h; method in brief: as §1
[12] = Intrinsic clearance in CD-1 mouse liver microsomes by UPLC-MS analysis; assay type: ADME, microsome; conditions: read-out: CLH; method in brief: as §2
Homo sapiens = organism: Homo sapiens; assay: Selectivity ratio of Ki for 5-HT1A receptor (unknown origin) to Ki for 5-HT7 receptor (unknown origin)
Method in brief: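 Competition binding on membranes of HEK-293 cells stably expressing human 5-HT1A or 5-HT7b receptors. 5-HT1A used 2.5 nM [3H]-8-OH-DPAT at room temperature; 5-HT7b used 0.8 nM [3H]-5-CT at 37 °C. Both ran 1 h, with 10 μM 5-HT for nonspecific binding. Seven concentrations (10–10–10–4 M) were tested in triplicate, with filtration read-out.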

HEK293 [13] = assay: Cytotoxicity against HEK293 cells assessed as reduction in cell viability at 1 uM after 72 hrs by MTS assay; assay type: cell-based; conditions: human, hek293, 72 h; method in brief: as §1
HepG2 [14] = assay: Cytotoxicity against human HepG2 cells assessed as reduction in cell viability at 1 uM after 72 hrs by MTS assay; assay type: cell-based; conditions: hepg2, 72 h; method in brief: as §1

D(2) dopamine receptor, sequence (P14416 whole entry): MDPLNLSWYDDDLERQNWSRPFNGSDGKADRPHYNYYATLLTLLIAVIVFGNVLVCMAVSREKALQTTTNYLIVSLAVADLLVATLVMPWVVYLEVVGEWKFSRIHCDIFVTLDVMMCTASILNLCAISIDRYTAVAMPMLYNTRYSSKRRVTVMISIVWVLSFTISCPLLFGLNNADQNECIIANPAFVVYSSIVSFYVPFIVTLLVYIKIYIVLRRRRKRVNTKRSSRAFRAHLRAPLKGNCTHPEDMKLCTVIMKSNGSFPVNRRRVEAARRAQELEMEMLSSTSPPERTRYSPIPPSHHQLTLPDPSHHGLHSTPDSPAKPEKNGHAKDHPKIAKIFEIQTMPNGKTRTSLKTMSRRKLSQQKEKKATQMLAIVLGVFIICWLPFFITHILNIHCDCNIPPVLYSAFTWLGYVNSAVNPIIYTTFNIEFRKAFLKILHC
5-hydroxytryptamine receptor 7, sequence (P34969 whole entry): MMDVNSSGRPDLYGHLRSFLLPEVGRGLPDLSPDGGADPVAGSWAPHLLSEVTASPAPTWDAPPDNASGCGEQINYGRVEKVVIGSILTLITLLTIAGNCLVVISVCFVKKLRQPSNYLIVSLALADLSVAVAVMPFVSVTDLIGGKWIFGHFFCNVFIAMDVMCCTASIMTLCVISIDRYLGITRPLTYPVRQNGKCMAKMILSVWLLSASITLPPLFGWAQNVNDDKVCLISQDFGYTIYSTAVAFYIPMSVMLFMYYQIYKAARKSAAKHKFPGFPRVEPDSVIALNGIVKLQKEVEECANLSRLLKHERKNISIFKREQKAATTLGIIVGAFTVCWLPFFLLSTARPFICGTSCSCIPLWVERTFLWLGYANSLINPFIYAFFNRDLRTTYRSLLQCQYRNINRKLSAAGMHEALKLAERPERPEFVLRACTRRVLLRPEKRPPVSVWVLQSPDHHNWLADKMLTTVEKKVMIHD

Compound | Ki (D(2) dopamine receptor) [nM] | Ki [1] [nM] | Ki [2] [nM] | also measured
N#CC(C#N)=NNc1cccc(Cl)c1 [CARBONYL CYANIDE M-CHLOROPHENYLHYDRAZONE] |  |  |  | Activity (HepG2 [3]): Toxic; Activity (HEK293 [4]): Toxic
CC1(c2ccc(F)cc2)NC(=O)N(CC(O)CN2CCC(Oc3ccccc3)CC2)C1=O (configuration not stated) | 4350 | 165 | 5210 | 
CC1(c2ccc(F)cc2)NC(=O)N(CC(O)CN2CCN(Cc3cccc4ccccc34)CC2)C1=O (configuration not stated) | 5230 | 2170 | 5580 | 
CC1(c2ccc(F)cc2)NC(=O)N(CC(O)CN2CCC(Oc3ccc(Cl)cc3)CC2)C1=O (configuration not stated) | 4120 | 172 | 21500 | 
CC1(c2ccc(F)cc2)NC(=O)N(CC(O)CN2CCN(C(c3ccccc3)c3ccccc3)CC2)C1=O (configuration not stated) |  |  |  | t1/2 [6]: 2.625 h; Stability [7]: 20%; Ratio Ki (Homo sapiens): 71; CLint scaled [12]: 17.2 mL/min/kg
CC1(C)NC(=O)N(CC(O)CN2CCN(c3ccccc3C#N)CC2)C1=O (configuration not stated) | 3430 | 209 | 1160 | 
CC1(c2ccc(F)cc2)NC(=O)N(CC(O)CN2CCN(Cc3ccccc3)CC2)C1=O (configuration not stated) | 20000 | 2080 | 378000 | 
CC1(c2ccc(F)cc2)NC(=O)N(CC(O)CN2CCN(C(=O)c3ccccc3)CC2)C1=O (configuration not stated) | 10100 | 3610 | 6220 | 
CC1(C)NC(=O)N(CC(O)CN2CCN(C(c3ccccc3)c3ccccc3)CC2)C1=O (configuration not stated) | 1150 | 824 | 15100 | 
COc1cccc2c1C(=O)c1c(O)c3c(c(O)c1C2=O)C[C@@](O)(C(=O)CO)C[C@@H]3O[C@H]1C[C@H](N)[C@H](O)[C@H](C)O1 [DOXORUBICIN] |  |  |  | Activity (HEK293 [13]): Toxic; Activity (HepG2 [14]): Toxic
COc1ccccc1N1CCN(CC(O)CN2C(=O)NC(C)(C)C2=O)CC1 (configuration not stated) | 2130 | 125 | 489 | 
CC1(c2ccc(F)cc2)NC(=O)N(CC(O)CN2CCc3ccccc3C2)C1=O (configuration not stated) | 5850 | 888 | 1550 | 

Continued by falling Ki (D(2) dopamine receptor), values first:

Ki (D(2) dopamine receptor) [nM] | Ki [1] [nM] | Ki [2] [nM] | Compound | also measured
416 | 19 | 1230 | CC1(c2cccc3ccccc23)NC(=O)N(CC(O)CN2CCN(c3ccccc3C#N)CC2)C1=O (configuration not stated) | 
295 | 11 | 19 | CC1(c2ccc(F)cc2)NC(=O)N(CC(O)CN2CCN(c3cccc4ccccc34)CC2)C1=O (configuration not stated) | Activity (HepG2 [5]): Non-Toxic; t1/2 [6]: 0.75 h; Stability [7]: 65%; metabolised at 2 h [8]: 65 to 70%; Activity (HepG2 [9]): Toxic; Activity (HEK293 [10]): Non-Toxic; Activity (HEK293 [11]): Toxic; CLint scaled [12]: 60.3 mL/min/kg
273 | 224 | 413000 | CC1(c2cccc3ccccc23)NC(=O)N(CC(O)CN2CCN(C(c3ccccc3)c3ccccc3)CC2)C1=O (configuration not stated) | 
264 | 3 | 129 | CC1(c2ccc3ccccc3c2)NC(=O)N(CC(O)CN2CCN(c3ccccc3C#N)CC2)C1=O (configuration not stated) | 
256 | 5 | 326 | COc1ccccc1N1CCN(CC(O)CN2C(=O)NC(C)(c3cccc4ccccc34)C2=O)CC1 (configuration not stated) | Activity (HepG2 [5]): Non-Toxic; half-life ([6]; CD-1, mouse, liver microsomes): 1.57 h; Stability [7]: 40%; Drug metabolism ([8]; mouse, microsomes, 2 h): 40%; Activity (HepG2 [9]): Toxic; Activity (HEK293 [10]): Non-Toxic; Activity (HEK293 [11]): Toxic; CLint scaled [12]: 29 mL/min/kg
153 | 3 | 128 | COc1ccccc1N1CCN(CC(O)CN2C(=O)NC(C)(c3ccc4ccccc4c3)C2=O)CC1 (configuration not stated) | Activity (HepG2 [5]): Non-Toxic; t1/2 [6]: 1.04 h; Stability [7]: 70%; metabolised at 2 h [8]: 65 to 70%; Activity (HepG2 [9]): Toxic; Activity (HEK293 [10]): Non-Toxic; Activity (HEK293 [11]): Toxic; CLint scaled [12]: 43.4 mL/min/kg
